TROY NFkB inh = inhibitors of TROY-driven NF-kB signaling, primary screen, Q293 LMP1-TROYcd cells, NF-kB luciferase, uHTS. Q293 LMP1-TROYcd NF-kB luciferase reporter, 4 h. AID 1347056, 2019. inhibition, % at 10 µM. 360,000 compounds, 0.98% hits;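 active = compounds whose plate-normalised and pattern-corrected inhibition of the luciferase reporter signal at the single screening dose is 50% or more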
TWEAK-Fn14 inh = inhibitors of TWEAK-Fn14 signaling, primary screen, luciferase reporter cells, uHTS. TWEAK-stimulated Fn14 reporter cells, luciferase luminescence, 8 h. inhibition, % at 10 µM. 360,000 compounds, 2% hits. AID 1159606, 2016; in the data active = inhibition above about 50%
CaV13 ICDI inh = Primary screen for inhibitors of IQ motif and Ca2+-dependent inactivation inhibitor domain binding in CACNA1D, Förster resonance energy transfer in living cells, …; HEK cells, CFP/YFP FRET ICDI-IQ, plate reader, 10 min; percent FRET-ratio fall versus neutral wells; inhibition, % at 12.3 µM; 340,000 compounds, 0.098% hits; AID 743397;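 active = mean replicate inhibition of at least 30% and at least 1% of replicates passing that level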
LGR2 antag = inhibitors of bursicon-induced LGR2 CRE-luciferase signal, primary screen, cell-based, HEK293, CRE-luciferase reporter, bursicon stimulation | Drosophila bursicon receptor LGR2 (rickets) | bursicon-stimulated, 4 h | AID 720647, 2013 | inhibition, % at 9.99 µM | 380,000 compounds, 0.35% hits;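 active = drop in luminescence signal, shown as inhibition above about 50% in the replicate tests, limit read from the data, passing the limit was not always enough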;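 also: agonist challenge used bursicon conditioned medium at about half maximal strength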
XiGFP reactiv = activators of inactive X chromosome reactivation, primary screen, imaging, XiGFP fibroblasts, GFP high-content imaging, set 2 | 360,000 compounds, 0.055% hits | activation, % at 7.58 µM | XiGFP mouse fibroblasts, % GFP-positive cells imaging, 3 d; cells co-treated with 5-aza-dC sensitizer; scaled so ellipticine positive control = 100%;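 active = mean normalized replicate activation at least 10% and every replicate at or above 10%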
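System: XiGFP fibroblasts, SV40-immortalized. Medium: DMEM plus 5-aza-dC sensitizer. Doses: single point. Timing: 3 d treatment, 15 min room-temperature fixation. Control set: ellipticine 6 µM.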
Large screens that a line does not name were inactive. Only some compounds are listed: those with a hit (about 2% of all), similar ones and a draw of the others.

CCCOc1ccc2cc(-c3ccccn3)c(=O)oc2c1	TROY NFkB inh 64, TWEAK-Fn14 inh 93, LGR2 antag 88
Cc1cc(NN=Cc2ccccn2)nc2ccccc12	none (no result: TROY NFkB inh, TWEAK-Fn14 inh)
CC(C)CC(=O)/C(=C/c1ccc(N(C)C)cc1)n1cncn1	none
Cc1[nH]c(C)c(C(=O)/C=C/c2ccc([N+](=O)[O-])cc2)c1C	TWEAK-Fn14 inh 59.6 (no result: LGR2 antag)
O=C(N/N=C/c1ccsc1)c1ccccn1	none
CN(c1ncnc(N)c1[N+](=O)[O-])C1CCCCC1	TROY NFkB inh 52, TWEAK-Fn14 inh 81
O=C(c1cc(-c2ccc3c(c2)OCO3)on1)N1CCN(c2ccc(F)cc2)CC1	none (no result: XiGFP reactiv)
C[C@@H]1CCCCO[C@@H](CN(C)Cc2ccc(C(F)(F)F)cc2)[C@H](C)CN([C@@H](C)CO)C(=O)c2cc(NC(=O)Nc3ccc4c(c3)OCO4)ccc2O1	none (no result: TROY NFkB inh, TWEAK-Fn14 inh, CaV13 ICDI inh)
O=C(N[C@H]1CC[C@H](CCNC(=O)c2ccccc2F)O[C@H]1CO)c1ccc2c(c1)OCO2	none (no result: TROY NFkB inh, TWEAK-Fn14 inh, CaV13 ICDI inh)
C[C@H]1CN([C@@H](C)CO)C(=O)c2cccc(NC(=O)c3cnccn3)c2O[C@H]1CN(C)Cc1ccc2c(c1)OCO2	none (no result: TROY NFkB inh, TWEAK-Fn14 inh, CaV13 ICDI inh)
CC1=NN(c2ccccc2)C(=O)C1=Cc1ccccc1	none
CN(C)CC(=O)N[C@H]1CC[C@H](CC(=O)NCc2ccc(Cl)cc2)O[C@@H]1CO	none (no result: TROY NFkB inh, TWEAK-Fn14 inh, CaV13 ICDI inh)
O=C(NCC1CC1)[C@H]1[C@H](CO)[C@H]2Cn3c(ccc(C4=CCCC4)c3=O)[C@@H]1N2C(=O)C1CC1	none (no result: TROY NFkB inh, TWEAK-Fn14 inh, CaV13 ICDI inh)
Cn1c(=N)n(CC(=O)c2ccc(Cl)c(Cl)c2)c2ccccc21	TWEAK-Fn14 inh 85
CC(=O)Nc1ccc(-c2csc(Nc3cc(C)ccn3)n2)cc1	TWEAK-Fn14 inh 50
COCOc1cc(O)c(C(=O)/C=C/c2ccccc2)c(OCOC)c1	TWEAK-Fn14 inh 70.5 (no result: CaV13 ICDI inh, XiGFP reactiv)
C[C@H]1CCCCO[C@H](CN(C)C(=O)c2ccccc2)[C@@H](C)CN([C@@H](C)CO)C(=O)c2cc(NC(=O)CCC(F)(F)F)ccc2O1	none (no result: TROY NFkB inh, TWEAK-Fn14 inh, CaV13 ICDI inh)
COc1ccc(C(=O)Nc2nnc(-c3cccs3)s2)cc1	TWEAK-Fn14 inh 55, LGR2 antag inconclusive (no result: XiGFP reactiv)
C[C@@H]1CCCCO[C@@H](CN(C)Cc2ccc(C(=O)O)cc2)[C@@H](C)CN([C@H](C)CO)C(=O)c2cc(NS(=O)(=O)c3ccccc3)ccc2O1	none (no result: TROY NFkB inh, TWEAK-Fn14 inh, CaV13 ICDI inh)
Cc1cccc(/C(N)=N/OC(=O)c2ccc(Br)o2)c1	none
COc1ccc(NC(=O)Nc2ccc3c(c2)CC(=O)N([C@@H](C)CO)C[C@@H](C)[C@H](CN(C)C(=O)Nc2ccc4c(c2)OCO4)O3)cc1	none (no result: TROY NFkB inh, TWEAK-Fn14 inh, CaV13 ICDI inh)
O=C(NCCc1ccccc1)c1ccc2c(=O)[nH]c3c(C(=O)NCC4CCCO4)sc(=S)n3c2c1 (configuration not stated)	none
Clc1ccc2nc(-c3ccccc3)cn2c1	TWEAK-Fn14 inh 61
COc1c(Br)cc([N+](=O)[O-])c(OC)c1C(=O)NC(=O)Nc1c(Cl)cccc1Cl	none
Cn1c(=N)n(CC(=O)c2ccccc2)c2ccccc21	XiGFP reactiv inconclusive
C/C(=N/OC(=O)c1ccc(C)cc1)c1cccs1	TROY NFkB inh 62 (no result: LGR2 antag, XiGFP reactiv)
CC(=O)N(Cc1ccc(F)cc1)C1=C(NCCc2ccccc2)C(=O)c2ccccc2C1=O	TROY NFkB inh 66, TWEAK-Fn14 inh 82 (no result: LGR2 antag, XiGFP reactiv)
Oc1ccccc1-c1n[nH]c(-c2ccccc2O)n1	TWEAK-Fn14 inh 77
CCOC(=O)/C=C(\C)Sc1cc(O)c2ccccc2c1O	TWEAK-Fn14 inh 96
C[C@@H]1CCCCO[C@H](CN(C)Cc2ccc(C(=O)O)cc2)[C@@H](C)CN([C@H](C)CO)C(=O)c2cc(NS(=O)(=O)c3ccccc3)ccc2O1	none (no result: TROY NFkB inh, TWEAK-Fn14 inh, CaV13 ICDI inh)
CCC(=O)N(C)C[C@H]1Oc2ncc(C#CCC(C)C)cc2C(=O)N([C@@H](C)CO)C[C@@H]1C	none (no result: TROY NFkB inh, TWEAK-Fn14 inh, CaV13 ICDI inh)
Cc1cccc(/C(N)=N/OC(=O)C23CC4CC(CC(C4)C2)C3)c1	TROY NFkB inh 60 (no result: LGR2 antag)
Cc1cccc(C(=O)O/N=C(\N)c2ccccn2)c1	TROY NFkB inh 85, TWEAK-Fn14 inh 102, LGR2 antag 100
COc1cc(CN2CC3(CCN(S(=O)(=O)c4cn(C)cn4)CC3)c3c(n(C)c4cc(OC)ccc34)[C@@H]2CO)cc(OC)c1	none (no result: TROY NFkB inh, TWEAK-Fn14 inh, CaV13 ICDI inh)
CCC(=O)N1N=C(c2ccc(Cl)cc2)CC1c1ccco1 (configuration not stated)	none
CC(=O)c1c(C)[nH]c(C(=O)OCC(=O)Nc2cccc(S(=O)(=O)N(C)C)c2)c1C	none
